What all share (assay type): functional
The test system of assay [1] is Cladosporium herbarum. Briefly: Antifungal activity against Cladosporium herbarum IMI300461 by microdilution method. An outline of the steps: (§1)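 Broth microdilution with two-fold (×2) dilution series of compounds from 1.56 to 800 µg/mL, four replicates per concentration per test strain; MIC taken as the lowest concentration inhibiting growth. Nystatin (fungi) and chloramphenicol (bacteria) were run as positive controls over the same concentration range.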
In general terms: In broth dilution the organism is exposed to a series of concentrations in liquid medium.

For assay [2], the system named is Eurotium amstelodami. Briefly: Antifungal activity against Eurotium amstelodami FC1021 by microdilution method. The conditions noted are these: Aspergillus amstelodami. An outline of the steps:
as §1

Assay [3] has as its system Plenodomus lingam. Briefly: Antifungal activity against Leptosphaeria maculans IMI266355 by microdilution method. An outline of the steps: as §1
Assay [4] relates to Botrytis cinerea. Briefly: Antifungal activity against Botrytis cinerea IMI160282 by microdilution method. An outline of the steps: as §1
For assay [5], the system named is Pseudomonas syringae. Briefly: Antibacterial activity against Pseudomonas syringae IMI347448 by microdilution method. Put shortly:
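Two-fold broth microdilution MIC, four replicates per concentration per strain, over 1.56 to 800 µg/mL. Chloramphenicol served as the antibacterial positive control across the same concentration range.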

For assay [6], the system named is Bacillus subtilis. Briefly: Antibacterial activity against Bacillus subtilis IMI347329 by microdilution method. Put shortly: as §1

Values after ≈ are worked out from the molar mass of the structure shown. Some results are limits rather than exact numbers.

With NYSTATIN, the MIC (commonly the smallest concentration in the dilution series that meets the test's criterion for growth inhibition) in assay [1] was 25 µg/mL; in assay [2], 50 µg/mL; in assay [3], 100 µg/mL; in assay [4], 50 µg/mL.

For `O=C(N[C@H](CO)[C@H](O)c1ccc([N+](=O)[O-])cc1)C(Cl)Cl` [CHLORAMPHENICOL], the MIC in assay [5] amounted to 3.13 µg/mL (≈ 9.69 µM); in assay [6] it was 6.25 µg/mL (≈ 19.3 µM).

Regarding `O=Cc1ccc(-c2ccoc2)cc1`, the MIC in assay [5] was 200 µg/mL (≈ 1160 µM); in assay [1] it was 200 µg/mL (≈ 1160 µM); in assay [2], 100 µg/mL (≈ 581 µM); in assay [3], 200 µg/mL (≈ 1160 µM); in assay [6] it was 800 µg/mL (≈ 4650 µM); in assay [4] it was 200 µg/mL (≈ 1160 µM).

With `O=Cc1ccc(C2COC(=O)C2)cc1` (stereo not drawn), the minimal inhibitory concentration (MIC) was 400 µg/mL (≈ 2100 µM) in assay [5]; 400 µg/mL (≈ 2100 µM) in assay [1]; 200 µg/mL (≈ 1050 µM) in assay [2]; 400 µg/mL (≈ 2100 µM) in assay [3]; more than 800 µg/mL in assay [6]; 200 µg/mL (≈ 1050 µM) in assay [4].

These data come from ChEMBL document CHEMBL1141283, “Benzaldehyde derivatives from Sarcodontia crocea” (2007).
